Experimental data of several laboratories.
Protocols differ between the studies behind these lines.
BCHE: Cholinesterase (BCHE, Equus caballus, UniProt P81908)
SLC6A4: Sodium-dependent serotonin transporter (SLC6A4, Homo sapiens, UniProt P31645)

SMILES	target	observed	action	method	setting	IC50
C#CCN(C)c1nc(NCCCC2CCN(Cc3ccccc3)CC2)c(C#N)cc1C#N	BCHE	enzyme activity	inhibitor	Ellman	–	1.19 µM
CCOc1ccc(C=NNC(=S)NCC(=O)c2ccc(Cl)cc2)cc1	BCHE	enzyme activity	inhibitor	Ellman	–	334 µM
CC(=O)N1C[C@H](CCN2CC=C(c3c[nH]c4cc(Cl)ccc34)CC2)c2ccccc21	SLC6A4	ligand displacement	–	radioligand	cell membranes	0.0818 µM
C[C@H](N)Cn1ncc2ccc3c(c21)CCCO3	D(1A) dopamine receptor (DRD1, Homo sapiens, UniProt P21728)	ligand displacement	–	radioligand	–	138 µM
O=C(CNC(=S)NN=Cc1ccc([N+](=O)[O-])cc1)c1ccc([N+](=O)[O-])cc1	BCHE	enzyme activity	inhibitor	Ellman	–	326 µM
NC(N)=S	Urease (Canavalia ensiformis, UniProt P07374)	enzyme activity	inhibitor	–	–	8.83 µM
CC=C1[C@H]2C=C(C)C[C@]1(N)c1cc(I)c(=O)[nH]c1C2	BCHE	enzyme activity	inhibitor	Ellman	–	325 µM
I/C=C/CN1CCN(CCc2ccc3c(c2)CCO3)CC1	Sigma non-opioid intracellular receptor 1 (Sigmar1, Mus musculus, UniProt O55242)	ligand displacement	–	radioligand	cell membranes	0.00068 µM
CC=C1[C@H]2C=C(C)C[C@]1(N)c1cc(N)c(=O)[nH]c1C2	BCHE	enzyme activity	inhibitor	Ellman	–	525 µM
O=P(O)(O)Oc1ccccc1OP(=O)(O)O	Signal transducer and activator of transcription 5A, SH2 (Homo sapiens, UniProt P42229)	ligand displacement	–	FP	–	69 µM
CC=C1[C@H]2C=C(C)C[C@]1(N)c1cc(OCCCC)c(=O)[nH]c1C2	BCHE	enzyme activity	inhibitor	Ellman	–	16.9 µM
Clc1ccc2c(C3CCN(CCc4c[nH]c5ccccc45)CC3)c[nH]c2c1	SLC6A4	ligand displacement	–	radioligand	cell membranes	0.0021 µM
CC=C1[C@H]2C=C(C)C[C@]1(N)c1cc(OCC)c(=O)[nH]c1C2	BCHE	enzyme activity	inhibitor	Ellman	–	253 µM
CCn1cnc2c(Nc3cccc(Cl)c3)nc(N[C@@H]3CCCC[C@@H]3N)nc21	Ribosomal protein S6 kinase alpha-3, N-terminal kinase domain (RPS6KA3, Homo sapiens, UniProt P51812)	enzyme activity	inhibitor	FP	–	1 µM
